Laboratory results published in ChEMBL document CHEMBL3739311 (ACS Med Chem Lett, 2015).
Values after ≈ are worked out from the molar mass of the structure shown.

How the values were obtained:
[1] = system: Human immunodeficiency virus 1; assay: Antiviral activity against HIV-1 X4 expressing wild-type reverse transcriptase infected in human CD4+ T cells for 3 days by FACS analysis; assay type: functional, organism-based; conditions: Human immunodeficiency virus 1, X4, T-cell, 72 h
Summary of the method: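 Single-round infectivity assay using HIV strains carrying wild-type RT (WT X4); EC50 determined.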

[2] = system: Human immunodeficiency virus 1; assay: Antiviral activity against HIV-1 X4 expressing reverse transcriptase K101P mutant infected in human CD4+ T cells for 3 days by FACS analysis; assay type: functional, organism-based; conditions: Human immunodeficiency virus 1, T-cell, 72 h
Summary of the method: (§1)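 Single-round infectivity assay against HIV strains whose RT carries the K101P, K103N or Y181C mutation, alongside a WT X4 strain; EC50 determined.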

[3] = target: Human immunodeficiency virus type 1 reverse transcriptase (Human immunodeficiency virus 1, UniProt Q72547, K101P); assay: Inhibition of HIV-1 reverse transcriptase K101P mutant by fluorescence assay
Summary of the method: (§2)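 PicoGreen fluorescence read-out of reverse transcription, run with both RT(WT) and RT(K101P) enzymes; IC50 determined for each enzyme. The fold-change is IC50 for RT(K101P) over IC50 for RT(WT).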

[4] = system: Human immunodeficiency virus 1; assay: Antiviral activity against HIV-1 X4 expressing reverse transcriptase Y181C mutant infected in human CD4+ T cells for 3 days by FACS analysis; assay type: functional, organism-based; conditions: Human immunodeficiency virus 1, T-cell, 72 h; summary of the method: as §1
[5] = system: Human immunodeficiency virus 1; assay: Antiviral activity against HIV-1 X4 expressing reverse transcriptase K103N mutant infected in human CD4+ T cells for 3 days by FACS analysis; assay type: functional, organism-based; conditions: Human immunodeficiency virus 1, T-cell, 72 h; summary of the method: as §1
[6] = Aqueous solubility of compound; assay type: physicochemical
[7] = system: Human immunodeficiency virus 1; assay: Selectivity index, ratio of IC50 for HIV-1 reverse transcriptase K101P mutant to IC50 for wild-type HIV-1 reverse transcriptase; summary of the method: as §2
[8] = Cytotoxicity against human CD4-positive T cells; assay type: cell-based, T-cell
[9] = system: Human immunodeficiency virus 1; assay: Antiviral activity against HIV-1 NL4-3 expressing reverse transcriptase E138K/M184V mutant infected in MT-2 cells by MTT assay; assay type: functional, organism-based; conditions: Human immunodeficiency virus 1, NL4-3, MT2
[10] = system: Human immunodeficiency virus 1; assay: Antiviral activity against HIV-1 NL4-3 expressing reverse transcriptase E138K mutant infected in MT-2 cells by MTT assay; assay type: functional, organism-based; conditions: Human immunodeficiency virus 1, NL4-3, MT2
[11] = target: Human immunodeficiency virus type 1 reverse transcriptase (Human immunodeficiency virus 1, UniProt Q72547); assay: Inhibition of wild-type HIV-1 reverse transcriptase by fluorescence assay
Summary of the method: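 Reverse transcription inhibition by wild-type RT enzyme, read by PicoGreen fluorescence; IC50 in nM.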

| Compound | EC50 [1] | EC50 [2] | IC50 [3] | EC50 [4] | EC50 [5] | solubility [6] | Ratio IC50 [7] | CC50 [8] | EC50 [9] | EC50 [10] | IC50 [11] |
| --- | --- | --- | --- | --- | --- | --- | --- | --- | --- | --- | --- |
| Cc1cc(/C=C/C#N)cc(C)c1Nc1ccnc(Nc2ccc(C#N)cc2)n1 [RILPIVIRINE] | 13 nM | 1140 nM | 1000 nM | 51 nM | 13 nM | < 0.1 µg/mL |  |  |  |  |  |
| N#C/C=C/c1cc(Cl)cc(Oc2ccccc2OCCn2ccc(=O)[nH]c2=O)c1 | 5 nM | 8 nM | 2.1 nM | 23 nM | 50 nM |  | 0.6 | 18000 nM | 2.2 nM | 2.8 nM | 3.3 nM |
| O=C1Nc2ccc(Cl)cc2[C@@](C#CC2CC2)(C(F)(F)F)O1 [EFAVIRENZ] |  | 870 nM |  | 41 nM | 836 nM |  |  |  |  |  |  |
| N#C/C=C/c1cc(F)cc(Oc2ccc(F)cc2OCCn2ccc(=O)[nH]c2=O)c1 | 2 nM | 2 nM | 2.2 nM | 8 nM | 89 nM | 10.8 µg/mL (≈ 26.3 µM) | 0.8 | 45000 nM |  |  | 2.7 nM |
| N#Cc1cc2c(Oc3ccccc3OCCn3ccc(=O)[nH]c3=O)cccn2c1 | 1 nM | 1 nM | 1.9 nM | 2 nM | 3 nM |  | 1.8 | > 100000 nM | 0.75 nM | 0.9 nM | 1.06 nM |
